UPR CHOP act: apoptotic UPR (CHOP) activation | 330,000 compounds, 0.34% hits | activation, % at 10 µM | AID 449763 | CHO-CHOP luciferase reporter, luminescence; percent of tunicamycin response over DMSO baseline;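 active means at 10 µM dose, activation of 40% or more, normalized to positive control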;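 further: 100% = tunicamycin at 10 µg/mL and 0% = DMSO alone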
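System: CHO-CHOP luciferase reporter cell line; amount: 500 cells/well; buffer or medium: F12 medium containing 10% fetal bovine serum; incubation: 6 h compound exposure at 37 °C after overnight seeding; measured by: luciferase luminescence after 10 min with Steady-Glo reagent; evaluation: % reporter activation, DMSO baseline versus tunicamycin full activation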
Mdm2-MdmX inh: disrupts the human Mdm2-MdmX interaction; O15151+Q00987; inhibition, % at 8 µM; SaOS-2 split-luciferase Mdm2/MdmX complementation, luminescence; 330,000 compounds, 3% hits;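 active means inhibition of at least 50% at 8 µM in the primary screen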
Target sequence (O15151 whole entry, looked up): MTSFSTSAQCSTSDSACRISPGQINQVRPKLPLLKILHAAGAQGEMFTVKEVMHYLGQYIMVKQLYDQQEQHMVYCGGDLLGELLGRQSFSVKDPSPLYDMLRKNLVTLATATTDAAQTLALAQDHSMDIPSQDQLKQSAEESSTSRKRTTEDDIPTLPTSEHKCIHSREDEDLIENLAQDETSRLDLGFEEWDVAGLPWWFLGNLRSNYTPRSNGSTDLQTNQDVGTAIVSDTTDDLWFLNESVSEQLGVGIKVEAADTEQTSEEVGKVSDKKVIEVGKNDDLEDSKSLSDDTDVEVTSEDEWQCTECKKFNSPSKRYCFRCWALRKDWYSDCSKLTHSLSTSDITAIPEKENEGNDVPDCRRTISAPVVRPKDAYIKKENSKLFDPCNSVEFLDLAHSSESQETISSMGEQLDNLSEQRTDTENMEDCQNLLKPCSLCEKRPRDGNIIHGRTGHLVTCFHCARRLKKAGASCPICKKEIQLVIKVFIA
Target sequence (Q00987 whole entry, looked up): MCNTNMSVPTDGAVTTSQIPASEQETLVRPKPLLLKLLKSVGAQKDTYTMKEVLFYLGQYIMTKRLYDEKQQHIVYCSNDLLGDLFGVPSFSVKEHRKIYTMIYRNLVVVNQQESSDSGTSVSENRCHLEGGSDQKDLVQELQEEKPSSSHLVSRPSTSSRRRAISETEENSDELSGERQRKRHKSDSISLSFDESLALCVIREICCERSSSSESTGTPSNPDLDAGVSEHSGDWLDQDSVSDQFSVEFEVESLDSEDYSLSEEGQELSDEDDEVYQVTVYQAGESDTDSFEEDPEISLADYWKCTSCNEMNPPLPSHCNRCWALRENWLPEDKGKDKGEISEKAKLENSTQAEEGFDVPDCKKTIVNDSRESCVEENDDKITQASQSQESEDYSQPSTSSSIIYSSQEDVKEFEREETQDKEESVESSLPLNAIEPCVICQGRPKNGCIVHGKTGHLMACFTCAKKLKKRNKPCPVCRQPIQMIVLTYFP
CSC inhib: blocks cancer stem cells. AID 2717. inhibition, % at 7.5 µM. cancer stem cell-like cells viability, luminescence. 300,000 compounds, 1.1% hits; in the data active means inhibition above about 75%; tested in HMLE shEcad cells
T cruzi inh: blocks replication of Trypanosoma cruzi | T. cruzi beta-gal in NIH3T3, luminescence, 90 h | inhibition, % (concentration not given with the values) | 300,000 compounds, 1.4% hits | AID 1885;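 active means mean inhibition across valid replicates above about 55%, limit read from the data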;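 further: signal also drops with host cell toxicity which is not excluded here; 0% = plate median of DMSO wells and 100% = zero luminescence signal; higher percent means less beta-gal luminescence so fewer parasites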
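System: mouse NIH/3T3 fibroblasts infected with β-gal-expressing T. cruzi Tulahuen C4 / Input: NIH/3T3 cells, 5,000 per well / Buffer or medium: Low-serum DMEM with 2% FBS / Probe or stimulus: 5000 reporter trypomastigotes per well / Schedule: ≥90 h infection period, 3 h prior cell attachment / Measured by: GalScreen luminescence, 60 min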
Beta apoptosis: blocks beta cell apoptosis | INS-1E cytokine-induced death, ATP luminescence, 48 h; percent of positive-control rescue, neutral wells zero | protection from apoptosis, % (test concentration not listed) | 300,000 compounds, 0.8% hits | AID 435005;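 active means Every replicate reaches about 75%, or at least half do and their mean reaches it too, limit read from the data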;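 further: 0% = cytokine-treated negative control wells and 100% = positive control rescue; higher means more ATP so stronger rescue from cytokine killing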
UPR XBP1 act: adaptive UPR (XBP1) activation. CHO-XBP1 luciferase reporter, IRE1-XBP1 UPR activation, luminescence; percent of tunicamycin response, DMSO as zero. activation, % at 20 µM. 330,000 compounds, 0.33% hits. AID 463104;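 active means versus positive control, 20 µM dose yields 30% or more activation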;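 further: 100% = tunicamycin at 10 µg/mL and 0% = DMSO only wells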
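Test system: CHO-XBP1 luciferase reporter cells | Buffer or medium: Serum-containing F12 medium, 10% FBS | Schedule: 6 h compound exposure at 37 °C, 5% CO2 | Detection: Steady-Glo luciferase glow luminescence, 10 min after reagent addition | Read-out basis: Activation, % of tunicamycin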
Mdm2-MdmX conf: confirmation of human Mdm2/MdmX interaction inhibitors. Mdm2-MdmX binding, luminescent assay. inhibition, % at 8 µM. shares compounds with Mdm2-MdmX inh. 10,000 compounds, 55% hits. AID 489028; in the data active means inhibition above about 40%
Full FLuc ctr: full-length luciferase inhibition in Mdm2/MdmX counter-screen | shares compounds with Mdm2-MdmX inh | SaOS-2 full-length luciferase counterscreen, luminescence | inhibition, % at 8 µM | 6,200 compounds, 77% hits;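 active means mean inhibition at 8 µM reaching about 37%, which flags the compound as non-specific, limit read from the data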;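 further: p53-null SaOS-2 cells with luciferase driven by a doxycycline-inducible promoter; compound on cells about two nights before reading with doxycycline added after day one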
* marks the source's active call; other numbers are inactive results; / = not tested or not shown. The list is not random: actives were taken first. Their share in the collection is about 5%.

SMILES	UPR CHOP act	Mdm2-MdmX inh	CSC inhib	T cruzi inh	Beta apoptosis	UPR XBP1 act	Mdm2-MdmX conf	Full FLuc ctr
Cc1c(C(=O)Nc2ccc(S(=O)(=O)N(C)C3CCN(C)CC3)cc2)oc2c(Cl)cccc12	3.0	87.6*	10.9	58.8*	/	2.9	74.6*	63.9*
C(=N\Nc1nc2ccccc2s1)/c1cccs1	1.8	-165.4	8.9	2.9	-4.4	2.5	/	/
COc1ccc(-c2oc(=O)c3cc(OC)c(OC)cc3c2/C=C/c2ccc(OC(C)=O)cc2)cc1	14.5	60.3*	/	/	2.9	17.8	38.0	62.8*
O=c1c2ccc(Cl)cc2nc(-c2cccc(C(F)(F)F)c2)n1O	19.7	88.0*	-5.9	-7.6	51.3	4.5	39.1	/
COc1ccc(C(=O)CC(Nc2ccc([N+](=O)[O-])cc2)c2ccc(OC)cc2)cc1 (stereo not drawn)	-1.6	8.6	15.9	/	2.9	-4.4	/	/
CC(C)OCc1c(C(=O)OC/C(O)=C(\C#N)c2nc3ccccc3[nH]2)oc2ccccc12	0.2	56.7*	-1.8	-3.2	3.6	-4.0	-5.0	/
Cc1c(C(=O)OC/C(O)=C(\C#N)c2nc3ccccc3[nH]2)oc2ccc(Br)cc12	2.7	84.6*	27.0	0.6	0.0	2.1	14.3	/
COc1cccc(NC(=O)CC(=O)c2ccccc2)c1	3.7	-27.7	-3.3	-11.6	-5.4	-1.1	/	/
O=C1CCCC2=C1C(c1ccc(Cl)cc1)C1C(=O)c3ccccc3C1=N2 (stereo not drawn)	3.5	30.2	21.3	43.7	-4.7	-1.1	/	/
Cn1c(=O)[nH]c(=O)c2c1nc(NN)n2CCOc1ccccc1	0.4	31.6	/	-5.6	/	-4.0	/	/
COc1ccc(-c2nn(-c3ccccc3)cc2C(=O)NC(=S)Nc2cc(Cl)ccc2Cl)cc1	0.7	73.7*	-4.2	18.9	1.6	2.8	43.5*	51.0*
COc1ccc(C=O)cc1CN1CCCN(Cc2ccc(Cl)cc2)S1(=O)=O	0.8	25.0	-5.1	13.3	-10.5	-4.9	/	/
COc1ccc(Cc2nnc(N/N=C/c3ccc(O)cc3O)[nH]c2=O)cc1OC	-0.9	56.4*	90.7*	-13.6	35.7	-1.6	43.6*	49.6*
C=CCCc1ccc(C#N)c(SCc2c(C(=O)OCC)c3cc(OC(C)=O)c(Br)cc3n2C)n1	5.9	65.5*	1.4	27.8	109.5*	-2.8	89.3*	20.6
COC(=O)C1CCCCN1C(=O)c1cc(COc2cccc3cccnc23)on1 (stereo not drawn)	-0.4	2.1	-3.3	-1.9	-3.5	-4.9	/	/
Nc1ncnc(N2CCc3ccccc32)c1[N+](=O)[O-]	-1.8	82.1*	0.7	-2.6	-34.0	-2.3	85.0*	51.6*
Cc1cc(NC(=O)Cn2cnc3c(nnn3-c3cccc(F)c3)c2=O)no1	0.8	-13.4	-1.8	-6.9	-6.6	-1.9	/	/
O=C(Nc1cccc(C(F)(F)F)c1)Nc1ccc(N2CCCC2)c(S(=O)(=O)Nc2ccccc2Cl)c1	15.0	99.1*	77.9*	54.2	103.0*	5.8	97.3*	56.9*
Cc1ccc(NC(=O)CC(=O)Nc2ccc(C)c(C)c2)cc1C	-0.9	13.5	/	-4.8	-6.3	-6.8	/	/
COc1cccc(N(C(=O)c2ccco2)c2nc(-c3sc(NC(=O)c4ccco4)nc3C)cs2)c1	4.8	74.2*	11.9	15.4	-0.2	10.3	48.9*	61.5*
COc1cc(NC(=O)c2n[nH]c(=O)c3ccccc23)cc(OC)c1	0.4	8.2	-0.8	-20.5	0.6	-0.3	/	/
Cc1cc(C)c(-c2csc(NC(=O)c3n[nH]c(=O)c4ccccc34)n2)c(C)c1	2.8	59.9*	/	14.2	6.3	-0.7	62.0*	67.5*
Cc1cccc(COc2ccc(/C=N/NC(=O)c3nnn(-c4nonc4N)c3C)cc2)c1	2.4	5.2	-11.8	0.3	-7.2	-0.6	/	/
Cc1cc(C(=O)CCC(=O)N(C)CC(=O)Nc2c(Cl)cccc2Cl)c(C)s1	-0.3	9.0	-14.1	-19.7	-7.8	-1.1	/	/
Fc1ccccc1-c1nnc2n1N=C(c1ccc(OC(F)F)c(OCC3CC3)c1)CS2	0.7	-14.8	/	/	8.3	0.8	/	/
SMILES	UPR CHOP act	Mdm2-MdmX inh	CSC inhib	T cruzi inh	Beta apoptosis	UPR XBP1 act	Mdm2-MdmX conf	Full FLuc ctr
COc1ccccc1OCC(=O)NNC(=O)c1c(-c2ccccc2Cl)noc1C	1.7	-2.5	-3.5	-10.6	3.3	-2.0	/	/
CCN1CCc2c(sc(NC(=O)c3ccc(S(=O)(=O)N4CCOCC4)cc3)c2C(=O)OC)C1	-0.3	63.9*	-8.2	43.7	-16.7	1.9	29.9	/
Cn1c(=O)[nH]c(=O)c2c1nc(N1CCN(CCO)CC1)n2Cc1ccccc1	-1.6	-12.0	-13.4	-5.9	-7.9	-3.1	/	/
COc1ccc(-c2csc3ncnc(N4CCN(c5ccccc5OC)CC4)c23)cc1	7.1	20.5	21.6	39.1	18.1	5.1	/	/
COc1cccc(/C=C2\SC(=O)N(CCC(=O)N3CCCCC3CCO)C2=O)c1 (stereo not drawn)	0.4	15.2	18.2	4.3	-5.7	-3.8	/	/
COc1cc2c(C#N)c(N3CCN(C)CC3)nc(N)c2c(N)n1	-1.2	-13.0	-4.0	4.2	0.5	3.1	/	/
O=C(CN1C(=O)c2ccccc2S1(=O)=O)N1CCc2ccccc2C1	0.7	55.0*	-10.7	-5.1	0.8	8.8	39.4	76.8*
COCCCN1C2=C(C(=O)CC(C)(C)C2)C(c2ccc(O)c(OC)c2)C2=C1CC(C)(C)CC2=O	1.9	-4.1	-18.0	9.2	-6.6	1.1	/	/
O=C(CCCN1C(=O)/C(=C\c2cccs2)SC1=S)Nc1ccccn1	-0.7	70.4*	16.3	18.1	3.8	-1.2	63.7*	38.2*
COc1cccc2[nH]c3c(N4CCCCC4)ncnc3c12	2.5	7.9	6.9	15.8	10.3	6.9	/	/
CCOc1cc(/C=N/NC(=O)Cc2ccc(C(F)(F)F)cc2[N+](=O)[O-])c(Br)cc1OC	-1.4	77.1*	34.4	3.1	17.0	4.7	54.8*	30.8
O=C(CCCN1C(=O)/C(=C/c2ccccc2Cl)SC1=S)NNC(=O)c1ccccc1Cl	-6.2	56.4*	28.5	-26.4	3.2	-4.3	29.2	/
O=[N+]([O-])c1cccc(-c2cc(-c3cc(Br)ccc3O)[nH]n2)c1	11.8	93.4*	97.4*	9.4	/	-0.8	80.4*	59.1*
COCCC1CCCCN1C(=O)c1cccc(OC2CCN(C3CCCC3)CC2)c1 (stereo not drawn)	0.4	5.1	-2.8	14.9	-9.4	-2.7	/	/

Screens from PubChem.
